{"data": "Experimental data gathered from unrelated publications", "target": "Histamine H2 receptor (HRH2, Homo sapiens, UniProt P25021)", "note": "Compare with care: the assays were run in different laboratories."}
{"SMILES": "CCCNc1nc2ccccc2n1Cc1ccc(Cl)cc1", "test": "ligand displacement", "setting": "10 µM", "measurement": "inhibition", "value": "83.3%"}
{"SMILES": "N=C(NCCCCCCCCCCCCN)NCCCc1c[nH]cn1", "test": "GTPγS binding, agonist, radiometric", "setting": "cell membranes", "measurement": "Emax", "value": "66%"}
{"SMILES": "N#Cc1cc(Cn2c(N3CCCC3)nc3ccccc32)ccc1F", "test": "ligand displacement", "setting": "10 µM", "measurement": "inhibition", "value": "64.1%"}
{"SMILES": "CCN(CC)c1ccc(C2Nc3ccc(C(=O)c4ccccc4)cc3NC3=C2C(=O)CC(C)(C)C3)cc1 (stereo not drawn)", "test": "ligand displacement, radioligand", "setting": "10 µM", "measurement": "inhibition", "value": "38%"}
{"SMILES": "O=C1N=C(N2CCCCN2)S/C1=C\\c1ccc(F)cc1O", "test": "ligand displacement, radioligand", "setting": "10 µM", "measurement": "inhibition", "value": "< 10%"}
{"SMILES": "O=C(c1ccc(F)cc1)N(Cc1ccccc1)C1CCCCC1", "test": "cell-free assay", "setting": "10 µM", "measurement": "inhibition", "value": "-3%"}
{"SMILES": "N#Cc1ccc(Nc2ccc3[nH]c(=O)[nH]c3c2)c(Cl)c1", "test": "cell-free assay", "setting": "10 µM", "measurement": "inhibition", "value": "2.26%"}
{"SMILES": "O=C(c1ccc(Cl)cc1)N(Cc1ccccc1)C1CCCCC1", "test": "cell-free assay", "setting": "10 µM", "measurement": "inhibition", "value": "-27.3%"}
{"SMILES": "COCCOc1nc(-c2ccc(Cl)nc2)nc2c1CN(C(=O)c1ncn3ccccc13)CC2", "test": "ligand displacement", "setting": "10 µM", "measurement": "inhibition", "value": "-0.24%"}
{"SMILES": "CCN(Cc1ccccc1C(F)(F)F)C(=O)C1CCN(S(=O)(=O)c2ccc3[nH]ncc3c2)CC1", "test": "ligand displacement, radioligand", "setting": "10 µM", "measurement": "inhibition", "value": "5%"}
{"SMILES": "O=C(Nc1ccc(S(=O)(=O)N2CCC(Cl)CC2)cc1)c1ccc([N+](=O)[O-])o1", "test": "ligand displacement, radioligand", "setting": "10 µM", "measurement": "inhibition", "value": "10%"}
{"SMILES": "Cc1nc(N)sc1CCCNC(=N)NCCCCCCCCNC(=N)NCCCc1sc(N)nc1C", "test": "GTPγS binding, agonist, radiometric", "setting": "cell membranes", "measurement": "Emax", "value": "52%"}
